Measurements reported in ChEMBL document CHEMBL3351250, “Modified salicylanilide and 3-phenyl-2H-benzo[e][1,3]oxazine-2,4(3H)-dione derivatives as novel inhibitors of osteoclast differentiation and bone resorption” (J Med Chem, 2014).
Active and inactive are the calls of the source. The rule behind the calls is not given here.

What was measured:
[1] = Cytotoxicity against mouse RAW264.7 cells assessed as survival rate at 10 uM after 24 hrs by MTT assay; type: cell-based; conditions: read-out: Activity
Summary of the method: (§1)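 Cells at 1 × 10⁴/well in DMEM + 10% FBS, exposed to compounds for 24 h at 37 °C, 5% CO₂. After PBS washes, MTT (0.5 mg/mL in medium) added for 1 h at 37 °C; formazan dissolved in DMSO, absorbance read at 540 nm. Viability expressed as % of DMSO control; CC₅₀ is the concentration giving 50% loss of mean viability (N = 3).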

[2] = Cytotoxicity against mouse RAW264.7 cells assessed as reduction in survival rate after 24 hrs by MTT assay; type: cell-based; summary of the method: as §1
[3] = system: RAW264.7; assay: Inhibition of RANKL-induced osteoclastogenesis in mouse RAW264.7 cells assessed as TRAP+ multinucleated cells level at 10 uM incubated for 4 days by TRAP staining assay; type: functional; parameters: scale not given: the % may be the effect or the level left
Summary of the method: (§2)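 Cells plated at 1 × 10³ (96-well) or 5 × 10⁴ (48-well) in α-MEM with 10% FBS, 2 mM […], 100 ng/mL recombinant murine RANKL and compound for 4 days; medium changed on day 2. Fixed in acetone/citrate/formaldehyde for 5 min and TRAP-stained. TRAP⁺ cells with >5 nuclei counted by light microscopy, expressed as % of the RANKL-only group.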

[4] = system: RAW264.7; assay: Inhibition of RANKL-induced osteoclastogenesis in mouse RAW264.7 cells assessed as TRAP+ multinucleated cells level incubated for 4 days by TRAP staining assay; type: functional, cell-based; conditions: RAW264.7, 96 h
Summary of the method: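 RAW264.7 cells in α-MEM with 10% FBS, 2 mM […], 100 ng/mL recombinant soluble murine RANKL and a range of compound concentrations for 4 days, with medium changed on day 2. Cells fixed in acetone/citrate/formaldehyde for 5 min and TRAP-stained. Cells with >5 nuclei counted by light microscopy and expressed as % of RANKL-only; IC50 is 50% inhibition.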

[5] = system: RAW264.7; assay: Cytotoxicity against mouse RAW264.7 cells assessed as survival rate at 5 and 10 uM after 24 hrs by MTT assay; type: cell-based; conditions: raw264.7, 24 h; summary of the method: as §1
[6] = system: RAW264.7; assay: Inhibition of RANKL-induced osteoclastogenesis in mouse RAW264.7 cells assessed as TRAP+ multinucleated cells level at 5 uM incubated for 4 days by TRAP staining assay; type: functional; parameters: scale not given: the % may be the effect or the level left; summary of the method: as §2
[7] = system: RAW264.7; assay: Inhibition of RANKL-induced osteoclastogenesis in mouse RAW264.7 cells assessed as TRAP+ multinucleated cells level at […] incubated for 4 days by TRAP staining assay; type: functional; parameters: scale not given: the % may be the effect or the level left
[8] = system: RAW264.7; assay: Inhibition of RANKL-induced osteoclastogenesis in mouse RAW264.7 cells assessed as TRAP+ multinucleated cells level at 2.5 uM incubated for 4 days by TRAP staining assay; type: functional; parameters: scale not given: the % may be the effect or the level left; summary of the method: as §2
[9] = system: RAW264.7; assay: Inhibition of RANKL-induced osteoclastogenesis in mouse RAW264.7 cells assessed as reduction in TRAP activity incubated for 4 days by TRAP staining assay; type: functional, cell-based; conditions: for IC50: RAW264.7, 96 h
Summary of the method: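 RAW264.7 cells were RANKL-differentiated (100 ng/mL recombinant soluble murine RANKL in α-MEM/10% FBS, compounds at various concentrations, 4 days, medium changed day 2). TRAP activity was read with 2 mg/mL 4-nitrophenyl phosphate in 0.09 M citrate buffer for 15 min at 37 °C, stopped with 0.1 N NaOH. Expressed as % of RANKL-only; IC50 is 50% inhibition.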

[10] = system: RAW264.7; assay: Inhibition of RANKL-induced NFATc1 mRNA expression in mouse RAW264.7 cells at 5 to […] pre-treated for 1 hr before RANKL stimulation measured after 24 to 48 hrs by RT-PCR method; type: functional, cell-based
[11] = system: RAW264.7; assay: Inhibition of RANKL-induced c-fos mRNA expression in mouse RAW264.7 cells at 5 to […] pre-treated for 1 hr before RANKL stimulation measured after 24 to 48 hrs by RT-PCR method; type: functional, cell-based
[12] = system: RAW264.7; assay: Inhibition of RANKL-induced DC-STAMP mRNA expression in mouse RAW264.7 cells at 5 to […] pre-treated for 1 hr before RANKL stimulation measured after 24 to 48 hrs by RT-PCR method; type: functional, cell-based
[13] = system: RAW264.7; assay: Inhibition of RANKL-induced TRAP mRNA expression in mouse RAW264.7 cells at 5 to […] pre-treated for 1 hr before RANKL stimulation measured after 24 to 48 hrs by RT-PCR method; type: functional, cell-based
[14] = system: RAW264.7; assay: Inhibition of RANKL-induced cathepsin K mRNA expression in mouse RAW264.7 cells at 5 to […] pre-treated for 1 hr before RANKL stimulation measured after 24 to 48 hrs by RT-PCR method; type: functional, cell-based
[15] = system: RAW264.7; assay: Inhibition of RANKL-induced MMP9 mRNA expression in mouse RAW264.7 cells at 5 to […] pre-treated for 1 hr before RANKL stimulation measured after 24 to 48 hrs by RT-PCR method; type: functional, cell-based
[16] = system: RAW264.7; assay: Inhibition of RANKL-induced NFATc1 protein expression in mouse RAW264.7 cells nuclear extracts at 5 to […] pre-treated for 1 hr before RANKL stimulation measured after 24 hrs by Western blotting method; type: functional, cell-based
[17] = system: RAW264.7; assay: Inhibition of RANKL-induced NFkappaB protein expression in mouse RAW264.7 cells nuclear extracts at 5 to […] pre-treated for 1 hr before RANKL stimulation measured after 24 hrs by Western blotting method; type: functional, cell-based
[18] = system: RAW264.7; assay: Inhibition of RANKL-induced NFkappaB protein expression in mouse RAW264.7 cells nuclear extracts assessed as NFkappaB level at 5 uM pre-treated for 1 hr before RANKL stimulation measured after 24 hrs by Western blotting method relative to TBP protein; type: functional
Summary of the method: (§3)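 Cells (1 × 10⁶ per 6 cm plate) attached 24 h in DMEM/10% FBS. Pretreated with compound in α-MEM/10% FBS for 1 h, then RANKL 100 ng/mL for 24 h. Nuclear extracts (18 μg) run on 12% SDS-PAGE and blotted with monoclonal anti-NFATc1 or anti-NF-κB (1:1000, 12 h, 4 °C) plus HRP secondary, ECL detection. Band signal normalized to TATA-box binding protein.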

[19] = system: RAW264.7; assay: Inhibition of RANKL-induced NFkappaB protein expression in mouse RAW264.7 cells nuclear extracts assessed as NFkappaB level at […] pre-treated for 1 hr before RANKL stimulation measured after 24 hrs by Western blotting method relative to TBP protein; type: functional
[20] = system: RAW264.7; assay: Inhibition of RANKL-induced NFATc1 protein expression in mouse RAW264.7 cells nuclear extracts assessed as NFATc1 level at 5 uM pre-treated for 1 hr before RANKL stimulation measured after 24 hrs by Western blotting method relative to TBP protein; type: functional; summary of the method: as §3
[21] = system: RAW264.7; assay: Inhibition of RANKL-induced NFATc1 protein expression in mouse RAW264.7 cells nuclear extracts assessed as NFATc1 level at […] pre-treated for 1 hr before RANKL stimulation measured after 24 hrs by Western blotting method relative to TBP protein; type: functional
[22] = system: RAW264.7; assay: Inhibition of RANKL-induced bone resorption in mouse RAW264.7 cells incubated for 4 days by toluidine blue staining based pit formation assay; type: functional, cell-based
Summary of the method: (§4)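 Seeded at 1 × 10⁴/well onto dentine slices in α-MEM/10% FBS with 100 ng/mL RANKL plus compound. Medium with compound renewed every 2 days. On day 4, cells removed with 1 M ammonium hydroxide, slices stained with 0.1% toluidine blue, pits imaged by light microscopy. Resorbed area expressed as fraction of total area; significance versus the RANKL-only group.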

[23] = system: RAW264.7; assay: Inhibition of RANKL-induced bone resorption in mouse RAW264.7 cells assessed as reduction in resorbed area at 2.5 to 10 uM incubated for 4 days by toluidine blue staining based pit formation assay; type: functional, cell-based; summary of the method: as §4
[24] = Toxicity in mouse MC3T3-E1 cells assessed as effect on osteoblast differentiation by measuring ALP activity at […] incubated for 14 days in presence of beta-glycerol phosphate and ascorbic acid; type: cell-based; conditions: mc3t3-e1, 336 h
[25] = Toxicity in mouse MC3T3-E1 cells assessed as effect on osteoblast differentiation by measuring ECM calcification activity at […] incubated for 14 days in presence of beta-glycerol phosphate and ascorbic acid by Alizarin red S staining method; type: cell-based; conditions: mc3t3-e1, 336 h

With `O=c1oc2ccccc2c(=O)n1-c1ccc(I)cc1F` the viability at 24 h, 10 µM [1] was 91.4%, the CC50 at 24 h [2] was 23.6 µM and the Activity [3] was 1.8%. For the same compound, the IC50 [4] was 4.9 µM, the Activity [5] was “Non-toxic” and the Activity [6] was 49.1%. The Activity [7] was 29.1%, the Activity [8] was 74.1% and the inhibition [9] was “Dose-dependent effect”. The IC50 [9] was 7.3 µM, the inhibition [10] was “Active” and the inhibition [11] was “Active”. The inhibition [12] was “Active”, the inhibition [13] was “Dose-dependent effect” and the inhibition [14] was “Dose-dependent effect”. For the same compound, the inhibition [15] was “Dose-dependent effect”, the inhibition [16] was “Dose-dependent effect” and the inhibition [17] was “Dose-dependent effect”. For the same compound, the “fold change (FC)” value [18] was 0.75, the “fold change (FC)” value [19] was 0.58 and the “fold change (FC)” value [20] was 0.76. For the same compound, the “fold change (FC)” value [21] was 0.72, the inhibition [22] was “Dose-dependent effect” and the inhibition [23] was “Active”. For the same compound, the Activity [24] was “Non-toxic” and the Activity [25] was “Non-toxic”.
With `O=c1oc2ccccc2c(=O)n1-c1ccc(Cl)cc1F` the viability at 24 h, 10 µM [1] was 97.9%, the CC50 at 24 h [2] was 26.5 µM and the Activity [3] was 19.7%. The IC50 [4] was 7.1 µM, the Activity [5] was “Non-toxic” and the Activity [6] was 74.6%. The Activity [7] was 45.9%, the inhibition [9] was “Dose-dependent effect” and the IC50 [9] was 10.6 µM. The inhibition [10] was “Active”, the inhibition [11] was “Active” and the inhibition [12] was “Active”. The inhibition [13] was “Dose-dependent effect”, the inhibition [14] was “Dose-dependent effect” and the inhibition [15] was “Dose-dependent effect”. The inhibition [16] was “Dose-dependent effect”, the inhibition [17] was “Dose-dependent effect” and the “fold change (FC)” value [18] was 0.77. The “fold change (FC)” value [19] was 0.73, the “fold change (FC)” value [20] was 0.99 and the “fold change (FC)” value [21] was 0.76. The inhibition [22] was “Dose-dependent effect”, the inhibition [23] was “Active” and the Activity [24] was “Non-toxic”. For the same compound, the Activity [25] was “Non-toxic”.
